Published values collected from several papers.
Protocols differ between the studies behind these lines. pIC50, pKd: −log10 of the molar value.
sapA: sapA (Haemophilus influenzae, UniProt Q4QL73)
USP28: Ubiquitin carboxyl-terminal hydrolase 28 (USP28, Homo sapiens, UniProt Q96RU2)

Compound	target	assay	endpoint	value
NCCCC[C@H](NC(=O)[C@@H]1CCCN1)C(=O)N[C@@H](CO)C(=O)N[C@@H](CCC(=O)O)C(=O)N[C@@H](CCC(N)=O)C(=O)O	sapA	binding	pKd	7.55
CCC(C(=O)Nc1cc(NC2CCNC2)ccc1C)n1cc(Br)cc2nc(SCc3ccc(F)cc3)nc1-2 (stereo not drawn)	USP28	enzyme activity, inhibitor	pIC50	< 4.00
CC[C@H](C)[C@H](NC(C)=O)C(=O)N[C@@H](CCC(=O)O)C(=O)N[C@H](C(=O)N[C@H](C=O)CC(=O)O)[C@@H](C)O	Caspase-1 (CASP1, Homo sapiens, UniProt P29466)	enzyme activity, inhibitor	pIC50	7.96
CNC(=O)c1ccc(-c2cnn3ccc(C(=O)N(C)c4ccc(Cl)c(C(=O)OC)c4)cc23)cc1	TGF-beta receptor type-1 (TGFBR1, Homo sapiens, UniProt P36897)	enzyme activity, inhibitor	pIC50	< 4.52
C[C@@H](O)[C@H](NC(=O)CNC(=O)[C@H](Cc1ccc(O)cc1)NC(=O)[C@H](CO)NC(=O)[C@@H](N)CCCNC(=N)N)C(=O)O	sapA	binding	pKd	6.86
CCC(C(=O)Nc1cc(NC2COC2)ccc1C)n1cc(Br)cc2nc(SCc3ccc(F)cc3)nc1-2 (stereo not drawn)	USP28	enzyme activity, inhibitor	pIC50	< 4.00
C[C@@H](O)[C@H](NC(=O)CNC(=O)[C@H](Cc1ccc(O)cc1)NC(=O)[C@H](CCCNC(=N)N)NC(=O)[C@@H](N)CO)C(=O)O	sapA	binding	pKd	7.51
COC(=O)c1cc(N(C)C(=O)c2ccn3ncc(-c4ccc(C(=O)O)cc4)c3c2)ccc1Cl	Hepatocyte growth factor receptor (MET, Homo sapiens, UniProt P08581)	enzyme activity, inhibitor	pIC50	< 4.52
CCC(C(=O)Nc1cc(NC2CCNCC2)ccc1C)n1cc(Cl)cc2nc(SCc3ccc(F)cc3)nc1-2 (stereo not drawn)	Ubiquitin carboxyl-terminal hydrolase 7 (USP7, Homo sapiens, UniProt Q93009)	enzyme activity, inhibitor	pIC50	< 4.00
